From ChEMBL document CHEMBL1135747, “Radiolabeling and in vivo behavior of copper-64-labeled cross-bridged cyclam ligands” (J Med Chem, 2002) come the findings set out here.

A short description of data set [1]: Partition coefficient (logP). Format: physicochemical. The settings on record: octanol/water. A digest of the protocol: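 Each ⁶⁴Cu complex was partitioned between octanol and water, shaken 1 h at room temperature, and 100 μL from each phase was counted. Log P is the log of the octanol/water count ratio, averaged over five samples.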
The species named for data set [2] is Rattus norvegicus. In words: Distribution in rat blood after 24 hr postinjection. The settings on record: in vivo. Format: ADME, organism-based. The essentials:
(§1)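 ⁶⁴Cu-labeled complexes, at NCA and CA levels, were diluted in saline and injected into mature female Sprague–Dawley rats (180–200 g; n = 4). Each rat received up to 0.2 mL carrying 22 μCi. Rats were sacrificed at set times after injection, including 24 h. Organs were excised, weighed and counted against a weighed, counted standard. Values are %ID/g and %ID/organ ± sd.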

The species named for data set [3] is Rattus norvegicus. Put plainly: Distribution in rat kidney 24 hr postinjection. The class given is ADME, organism-based. The settings on record: in vivo. A digest of the protocol: as §1
The species entered for data set [4] is Rattus norvegicus. Put plainly: Distribution in rat liver after 24 hr postinjection. The class given is ADME, organism-based. Particulars: in vivo. A digest of the protocol: as §1

Regarding `C1CNCCN2CCCNCCN(C1)CC2`, in data set [1], the logP is -2.11. For `CCN(CC)C(=O)CN1CCCN2CCN(CCCN(CC(=O)N(CC)CC)CC2)CC1`, the logP in data set [1] is -1.95.

The compound `NC(=O)CCN1CCCN2CCN(CCC(N)=O)CCCN(CC1)CC2` returned a logP in data set [1] of -2.3. Turning to “Cu-1,4,8,11tetraaza-Cyclotetradecane-2,10-dione”, the Biodistribution is given as 0.23 in the data set listed under Rattus norvegicus [2], 0.097 in the data set listed under Rattus norvegicus [3] and 0.7 in the data set filed under Rattus norvegicus [4]. Regarding “Cu-(4,8,11-Tris-carboxymethyl-1,4,8,11tetraaza-cyclotetradec-1-yl)-acetic acid”, the Biodistribution is reported as 0.21 in the data set listed under Rattus norvegicus [2], 0.21 in the data set filed under Rattus norvegicus [3] and 0.49 in the data set listed under Rattus norvegicus [4].
